Bioassay records: PubChem BioAssay, several laboratories
MC4R antag cAMP: MC4R antagonists of cAMP signaling, primary screen, cell-based, TR-FRET, antagonist arm of biased-ligand search. MC4R-expressing cells, MTII-stimulated cAMP, LANCE TR-FRET. inhibition, % at 6.5 µM. 0.48% of 360,000 active. AID 540295, 2011;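 active = inhibition above its plate's cutoff, the mean of tested wells on that plate plus 3 SD, cut at about 29% in these data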;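 also: 0% = Melanotan II alone and 100% = Melanotan II plus saturating MCL0020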
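Test system: U2OS cells stably expressing human melanocortin 4 receptor (MC4R); also added: Melanotan II challenge; compound: 6.5 µM single dose; timing: 30-min compound preincubation, 1-h Melanotan II challenge, 1-h detection, room temperature; signal: Eu-cAMP/anti-cAMP TR-FRET, emission 671 nm; repeats: one well per compound, no replicates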
SMARCA2 activ: SMARCA2 (BRM) function activators, primary screen, cell-based, luminescence, high throughput. activation, % at 9.1 µM. 1% of 370,000 active. AID 652017, 2013. MG213 cells, MMTV-luciferase reporter, dexamethasone, overnight; in the data active = activation above about 7.8%;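 also: 0% = vehicle wells and 100% = reference activator wells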
MC4R barr agon: MC4R agonists recruiting beta-arrestin, primary screen, cell-based, luminescence, agonist arm of biased-ligand search; Melanocortin receptor 4 (Homo sapiens), P32245; U2OS MC4R beta-arrestin complementation; percent of melanotan II response, DMSO zero; activation, % at 8.9 µM; 0.98% of 360,000 active;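 active = activation above a per-plate cutoff, the mean activation of sample wells on that plate plus 3 SD, cut at about 8% in these data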
MPTP inh: mitochondrial permeability transition pore inhibitors, primary screen, biochemical, isolated mouse mitochondria, absorbance; Ca2+ swelling absorbance, 30 min; inhibition, % at 10 µM; 1.4% of 360,000 active;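 active = inhibition of 50% or more, scaled per plate between neutral and stimulator controls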;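 also: 0% = DMSO wells given calcium and 100% = 1 mM EGTA wells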
ATG4B inh: ATG4B protease inhibitors, primary screen, biochemical, fluorescence, uHTS | Cysteine protease ATG4B (Homo sapiens), Q9Y4P1 | ATG4B cleavage of LC3-PLA2, NBD-HPC fluorescence, 1 h | inhibition, % at 8.33 µM | 0.51% of 340,000 active; in the data active = inhibition above about 40%
Target sequence (Q9Y4P1 whole entry, looked up): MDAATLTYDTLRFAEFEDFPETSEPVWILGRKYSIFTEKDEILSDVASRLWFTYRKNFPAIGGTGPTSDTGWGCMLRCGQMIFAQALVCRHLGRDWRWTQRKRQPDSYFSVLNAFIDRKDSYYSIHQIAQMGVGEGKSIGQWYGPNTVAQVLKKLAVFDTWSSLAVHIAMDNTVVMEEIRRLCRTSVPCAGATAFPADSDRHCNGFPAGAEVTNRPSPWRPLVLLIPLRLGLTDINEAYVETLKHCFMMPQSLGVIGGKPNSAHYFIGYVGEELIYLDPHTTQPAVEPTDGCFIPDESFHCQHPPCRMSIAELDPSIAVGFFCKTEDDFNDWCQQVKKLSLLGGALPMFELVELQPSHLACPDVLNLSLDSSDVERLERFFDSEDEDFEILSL
MC4R barr conf: MC4R beta-arrestin agonists, retest, confirmation, cell-based, luminescence, U2OS; shares compounds with MC4R barr agon; U2OS MC4R beta-arrestin recruitment; scaled DMSO 0%, Melanotan II 100%; activation, % at 8.9 µM; 31% of 2,400 active; AID 602192, 2012;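 active = mean activation across replicates above the hit cutoff set in the earlier primary screen, cut at about 8% in these data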
MOR-DOR barr ag: agonists of MOR-DOR heterodimerization, counter-screen for MC4R biased agonist project, cell-based, luminescence | activation, % at 9.2 µM | shares compounds with MC4R barr agon | AID 602194, 2012 | 5.8% of 2,400 active | U2OS PathHunter beta-arrestin, beta-gal luminescence; percent of deltorphin B response, DMSO zero;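 active = mean activation across replicates exceeds the hit threshold derived in the earlier primary screen, cut at about 18% in these data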;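 also: 100% = deltorphin B at 0.9 µM final and 0% = DMSO alone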
* marks the source's active call; other numbers are inactive results; · = no result given. The list is not random: actives were taken first. Their share in the collection is about 4.1%.

SMILES	MC4R antag cAMP	SMARCA2 activ	MC4R barr agon	MPTP inh	ATG4B inh	MC4R barr conf	MOR-DOR barr ag
COc1cc(-c2cc(-c3ccccc3)nc(SCC(=O)Nc3nccs3)c2C#N)cc(OC)c1OC	-12	0	11*	1	5	5	3
COc1ccc2c(c1)CCCN2C(=O)C1CCCN(S(=O)(=O)c2ccc(Br)s2)C1 (centres undefined)	·	-5	·	·	·	·	·
c1ccc(-c2c[nH]c3cccc(-c4cc5ccccc5o4)c23)cc1	·	-3	·	·	·	·	·
O=C(Nc1ccc(F)cc1)OC1CC2CC1[C@H]1CCCCN1[C@H]2Cc1ccccc1 (some centres undefined)	·	-2	·	·	·	·	·
N#CC1=C(N)NC(SCC(=O)c2ccccc2)=C(C#N)C12CCCC2	-3	1	0	19	11	·	·
Cc1ccc(NC(=S)N/N=C/c2ccc(Cl)c([N+](=O)[O-])c2)cc1	28	0	21*	3	-2	5	3
COCCNC(=S)N/N=C/c1ccc([N+](=O)[O-])cc1	-1	-1	0	3	-1	·	·
C/C(=N\NC(N)=O)c1cccc(Cl)c1	0	0	-2	0	-1	·	·
O=C(Nc1ccc(-c2noc(COc3ccccc3Cl)n2)cc1)c1ccco1	0	3	27*	0	4	8	5
COc1ccc(C2=NN(C(=O)c3cccs3)C(c3ccccc3O)C2)cc1 (centres undefined)	-6	0	13*	8	-2	16*	5
O=C(NCc1ccc(Cl)cc1)OCCN1C(=O)CCC12CCC(c1ccccc1)CC2 (centres undefined)	·	-4	·	·	·	·	·
CCOc1ccc2ncc(C(=O)c3ccc(OC)cc3)c(N3CCN(CC)CC3)c2c1	10	·	0	0	5	·	·
C[C@@H]1OC(C2CCCCC2)N(C)[C@H]2C[C@H]3c4[nH]c5cccc(-c6cccc(F)c6)c5c4CCN3C(=O)[C@@H]12 (some centres undefined)	·	-5	·	·	·	·	·
Nc1c(-c2cccs2)cnn1-c1nc(-c2ccc(Cl)cc2Cl)cs1	-1	-5	19*	9	-6	21*	3
CCc1ccc(N=C2NC(=O)/C(=C/c3cc(OC)c(O)c(OC)c3)S2)cc1	2	-1	14*	2	-4	13*	7
Cc1cccc(NC(=S)NC(=O)C(c2ccccc2)c2ccccc2)n1	-13	-1	33*	1	-17	20*	7
COc1cc(CNCCc2ccccc2)cc(Cl)c1OCc1ccccc1	4	-1	14*	6	4	10*	13
C=CCN1[C@H](C)COc2cccc(N3CCCC3)c2S1(=O)=O	·	1	·	·	·	·	·
COC(=O)[C@]12C[C@H](CC(=O)NCc3cccc4ccccc34)C(=O)N(CCc3ccc(OC)c(OC)c3)C1=C[C@H](C(C)(C)C)O[C@@H]2C	·	1	·	·	·	·	·
C[C@@H]1COc2cccc(N3CCCC3)c2S(=O)(=O)N1	·	-2	·	·	·	·	·
C=CCn1c(COc2ccc(C)cc2)nnc1SCC(=O)Nc1ccc(Oc2ccccc2)cc1	·	-4	·	·	·	·	·
O=C(COc1ccccc1)Nc1nc2cc3c(cc2s1)OCCO3	5	2	14*	2	-7	6	1
COc1ccc(NC(=O)Nc2nnc(-c3ccccc3SCc3ccccc3)s2)cc1	1	0	18*	10	-7	17*	5
CC(=O)Nc1ccc(OCC(C)CN2CCC(C(O)(c3ccccc3)c3ccccc3)CC2)cc1 (centres undefined)	·	-2	·	·	·	·	·
C#CCNC(=O)C[C@H]1C[C@@]2(C(=O)OC)C(=C[C@H](C(C)(C)C)O[C@@H]2C)N(Cc2ccc3c(c2)OCO3)C1=O	·	-6	·	·	·	·	·
SMILES	MC4R antag cAMP	SMARCA2 activ	MC4R barr agon	MPTP inh	ATG4B inh	MC4R barr conf	MOR-DOR barr ag
Cc1cc(OCCN2CCC(Cc3ccccc3)CC2)ccc1[N+](=O)[O-]	12	0	14*	3	-1	4	9
Cc1nc(NC(=O)CSc2nc3cccnc3n2C2CCCCC2)sc1C	-3	-2	9.6*	2	-2	-2	7
Cc1cccc(NC(=O)CSc2nc(COc3ccccc3)nc3ccccc23)c1C	7	-1	20*	0	-16	3	4
COc1ccc(-c2cnnc(N/N=C/c3ccc(OC)c(OC)c3)n2)cc1	-5	-4	13*	1	-17	-3	5
Cc1ccccc1S(=O)(=O)N1CCCc2nc(C)c(C)cc21	·	-6	·	·	·	·	·
COc1ccc(-c2ccc(/C=C3/C(=N)N4C(C)=CSC4=NC3=O)o2)c([N+](=O)[O-])c1	8	5	61*	2	0	-2	3
O=S1(=O)c2ccc(Br)cc2OC[C@@H](Cc2ccccc2)N1Cc1cn(CCC2OCCCO2)nn1	·	-2	·	·	·	·	·
CC(=O)c1sc(NC(=O)CCCOc2ccc(Cl)cc2)nc1C	-6	-3	11*	-1	4	2	2
COc1ccc(C(C)=O)cc1CSc1nc2ccccc2c(=O)n1-c1ccccc1	-24	-1	16*	1	35	3	2
S=c1[nH]nc(-c2cccc(Cl)c2)n1/N=C/c1ccc(-c2ccccc2Br)o1	19	0	0	7	1	·	·
COc1ccc(-c2nn(C)c(=O)c3ccccc23)cc1NC(=O)COc1ccc(C)cc1	-2	-3	21*	40	0	6	4
CCOC(=O)c1[nH]c2ccc(Cl)cc2c1NC(=O)/C=C/c1ccc2c(c1)OCO2	-2	0	38*	1	0	3	4
O=C(CN(Cc1ccco1)C(=O)c1ccccc1)Nc1ccc(Cl)c(Cl)c1	6	-1	3	41	-9	·	·
CCCc1c(Cc2cccc(F)c2)ncn1Cc1cccc(-c2ccccc2)c1	·	-8	·	0	·	·	·
COc1ccc(C(=O)Nc2nnc(S(=O)(=O)N(C)Cc3ccccc3)s2)cc1	7	-3	0	4	-10	·	·
Cc1cc(NC(=O)c2cc(-c3ccccn3)nc3ccccc23)no1	14	-2	-1	-1	-2	·	·
COc1cc(NC(=O)c2ccc(Cl)cc2Cl)ccc1NC(=O)c1cccs1	23	2	21*	2	-6	1	6
